Shown are actives, neighbours in structure and some others; about 2.6% of the full set was active somewhere.
SR-BI HDL uptake – inhibitors of SR-BI mediated HDL lipid uptake, primary screen, ldlA[mSR-BI] cells, fluorescence, single point; hit rate 0.96% among 320,000; ldlA[mSR-BI] CHO cells, DiI-HDL uptake fluorescence, 3 h; inhibition, % at 12.5 µM;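 active means mean replicate inhibition of at least 70% and a set share of replicates each scoring 70 or more; inconclusive means meets just one of the two criteria; inactive means fails both criteria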
Target sequence (Q61009 whole entry, looked up): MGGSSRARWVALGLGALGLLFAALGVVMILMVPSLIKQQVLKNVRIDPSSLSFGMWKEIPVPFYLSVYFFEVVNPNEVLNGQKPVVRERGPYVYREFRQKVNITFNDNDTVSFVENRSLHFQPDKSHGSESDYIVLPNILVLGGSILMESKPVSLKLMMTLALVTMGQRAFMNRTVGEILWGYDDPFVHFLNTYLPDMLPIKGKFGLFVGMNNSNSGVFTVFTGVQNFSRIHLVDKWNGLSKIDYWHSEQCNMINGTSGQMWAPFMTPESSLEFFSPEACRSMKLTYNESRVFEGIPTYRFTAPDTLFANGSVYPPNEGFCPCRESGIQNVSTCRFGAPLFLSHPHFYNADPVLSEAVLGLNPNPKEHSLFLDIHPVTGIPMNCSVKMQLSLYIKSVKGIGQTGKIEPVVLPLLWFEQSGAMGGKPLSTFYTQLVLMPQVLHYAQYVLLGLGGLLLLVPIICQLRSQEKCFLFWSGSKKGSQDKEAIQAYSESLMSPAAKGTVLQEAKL
dFosB act – activators of delta FosB homodimer, primary screen, biochemical, fluorescence polarization, TAMRA-CDK5 oligo, single point | Protein FosB (Mus musculus), P13346 | purified delta FosB; percent of positive-control signal above neutral wells | activation, % at 25 µM | hit rate 0.99% among 340,000 | AID 493131, 2011;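 active means mean activation above about 17%, with every replicate also reaching it, limit read from the data, passing the limit was not always enough; inconclusive means only one of the two conditions met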
SR-BI DiI-HDL act – activators of SR-BI mediated DiI-HDL uptake, primary screen, ldlA[mSR-BI] CHO cells, DiI fluorescence; 3 h; 100 = double the neutral-control signal; activation, % at 12.5 µM; hit rate 0.096% among 320,000;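 active means mean replicate activation of at least 60% and every replicate at or above 60%; inconclusive means mean or all-replicate condition met, but not both; inactive means mean below 60% and not all replicates reaching 60%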
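Test system: SR-BI-overexpressing, LDLR-lacking CHO cells; Medium: Ham's F12 with 0.5% BSA, HEPES 25 mM, pH 7.4; Schedule: 3 h, 37 °C; Technique: bottom-read fluorescence, 550/595 nm.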
PvdQ acylase – P. aeruginosa PvdQ acylase inhibitors, primary screen, biochemical, fluorescence, plate reader and imaging, single point | PvdQ acylase [Pseudomonas aeruginosa LESB58] | purified PvdQ acylase | inhibition, % at 10 µM | hit rate 0.063% among 340,000 | AID 488965, 2010; in the data active means inhibition above about 30%, passing the limit was not always enough; inconclusive means no clear call, values can overlap the other calls
Ecoli rRNA inh – reduced GFP signal of wild-type E. coli, primary screen, bacterial rRNA inhibitor project, GFP/RFP fluorescence, OD600, single point; E. coli WT GFP vs humanized-ribosome RFP mutants, 24 h; stronger effect = lower value; DMSO median 0, no signal -100; GFP signal change (wild-type ribosome), % (no concentration beside the values); hit rate 1.6% among 350,000; AID 720706, 2013;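 active means significant combined selectivity score with lowered wild-type GFP, culture density cut under 30%, mutant RFP and density less affected; inactive means any of these conditions unmet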
Xi reactivation – activators of inactive X chromosome reactivation, primary screen, imaging, XiGFP fibroblasts, GFP high-content imaging, set 2; activation, % at 7.58 µM; XiGFP mouse fibroblasts, % GFP-positive cells imaging, 3 d; cells co-treated with 5-aza-dC sensitizer; scaled so ellipticine positive control = 100%; AID 743238, 2013; hit rate 0.055% among 360,000;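 active means mean normalized replicate activation at least 10% and every replicate at or above 10%; inconclusive means only one of the two criteria met; inactive means mean below 10% and not all replicates reach 10%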
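System: XiGFP fibroblasts, SV40-immortalized. Medium: DMEM plus 5-aza-dC sensitizer. Doses: single point. Timing: 3 d treatment, 15 min room-temperature fixation. Control set: ellipticine 6 µM.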
AID977621 – growth inhibition of wild-type GFP E. coli, dose response, H69 mutant RFP, cherry-pick. shares compounds with Ecoli rRNA inh. E. coli wild-type GFP strain growth, fluorescence, 24 h. activity change, negative = inhibition at 50 µM. 1,900 tested, under 10 active;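 active means Wild-type ribosome reporter drop at least double the humanized mutant ribosome reporter drop, growth loss under a set limit; inconclusive means no clear call, values can overlap the other calls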;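 further: wild-type GFP and H69 mutant RFP strains grown together 50/50 in each well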
AID977628 – E. coli growth inhibition, wild-type GFP versus h24 humanized RFP strain, dose response, h24 mutant RFP vs wild-type GFP, cherry-pick. 1,900 tested, under 10 active. E. coli WT GFP strain growth, fluorescence, 24 h. shares compounds with Ecoli rRNA inh. activity change, negative = inhibition at 50 µM;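 active means compound lowering the normal-ribosome reporter at least twice as much as the humanized-ribosome reporter, growth loss under a set limit; inconclusive means no clear call, values can overlap the other calls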;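 further: wild-type GFP and h24 humanized RFP strains co-cultured 1 to 1 per well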
A number is an active result; 0 = inactive; ? = inconclusive; - = no result given; ! = not confirmed by another sample.

SMILES	SR-BI HDL uptake	dFosB act	SR-BI DiI-HDL act	PvdQ acylase	Ecoli rRNA inh	Xi reactivation	AID977621	AID977628
COc1ccc(OC)c(NC(=O)CSc2nc3scc(C)c3c(=O)[nH]2)c1	0	0	0	0	0	0	-	-
C=CCn1c(C)cc(C(=O)COC(=O)CNC(=O)c2ccccc2)c1C	0	0	0	0	-24	0	0	-
O=C(Nc1nnc(-c2ccc(Cl)cc2)o1)Nc1ccccc1Cl	0	0	0	0	-	-	-	-
CC(=O)Nc1ccc(OCc2nnc(-c3ccccc3)o2)cc1	0	0	?	0	-22.8	0	?	0
Cc1ccc2c(c1C)OC(=O)CC2c1ccccc1 (stereo not given)	0	0	0	0	-27	0	-	?
Cc1ccccc1NC(=S)N1CCN(C(=O)c2ccco2)CC1	0	0	0	0	0	0	-	-
Cc1ccc(Cn2ccc(NC(=O)c3noc4c3CCc3ccccc3-4)n2)cc1	0	0	0	0	-	-	-	-
C[C@H]1CN([C@@H](C)CO)C(=O)CCCn2nncc2CO[C@@H]1CN(C)Cc1ccccc1C(F)(F)F	-	-	-	-	-18.5!	0	0	?
COc1cccc(S(=O)(=O)N[C@@H]2CC[C@@H](CC(=O)NCc3ccncc3)O[C@@H]2CO)c1	-	-	-	-	0	0	-	-
Cc1ccc(NC(=O)[C@@H](CC(C)C)NC(=O)[C@@H]2Cc3ccccc3CN2)cc1	0	0	0	0	0	0	-	-
CC(C)(C)c1ccc(N2C(=O)CSC2c2cccnc2)cc1 (stereo not given)	0	0	0	0	-19	0	0	-
O=C(Nc1ccc2c(c1)OCO2)c1cccc(S(=O)(=O)N2CCCC2)c1	0	0	0	0	-13.8	-	?	-
Cc1ccc(N2C(=O)NC(NS(=O)(=O)c3ccccc3)(C(F)(F)F)C2=O)cc1C (stereo not given)	0	0	0	0	-17	0	0	-
Cn1c(N)c(C(=O)COC(=O)Cc2ccc(Cl)cc2Cl)c(=O)n(C)c1=O	0	0	0	0	0	0	-	-
COc1cc(OC)cc(C(=O)OCC(=O)Nc2ccc3[nH]c(=O)[nH]c3c2)c1	0	0	0	0	0	0	-	-
COc1cc(OC)c(NC(=O)CCc2ccccc2)cc1Cl	0	0	0	0	-	-	-	-
Cc1ccc(NC(=O)C[n+]2cc(-c3ccccc3)n3c2CCC3)c(C)c1	0	0	0	0	-21.2	0	?	?
O=[N+]([O-])c1ccc2nc(-c3ccccc3[N+](=O)[O-])[nH]c2c1	0	0	0	0	-28	0	-	0
Fc1ccc(CSc2nnc(-c3ccco3)o2)cc1	0	0	0	0	-17	0	?	0
COc1ccc(-c2nnc(SCC(=O)c3ccc[nH]3)o2)cc1	0	0	0	0	-	-	-	-
O=C(CCC(=O)NNC(=O)COc1ccccc1)NCc1ccccc1	0	0	0	0	0	-	-	-
COc1ccc(-c2ccccc2)cc1NC(=O)c1ccncc1	0	0	0	0	-31.3	0	0	-
O=C(Nc1ccccc1)N1CCCCN2[C@@H](CO)[C@H](c3ccc(Br)cc3)[C@@H]2C1	-	-	-	-	-23	0	-	?
O=C1OC[C@@H]2CCCN2C(=O)[C@@H](CC(=O)N(CCO)Cc2ccccc2)C/C=C\C[C@H]1Cc1ccc(F)cc1	0	0	0	0	-21	0	0	0
COc1ccc(S(=O)(=O)N(CC(=O)Nc2ccc3c(c2)OCO3)c2ccccc2OC)cc1	0	0	0	0	-	-	-	-
SMILES	SR-BI HDL uptake	dFosB act	SR-BI DiI-HDL act	PvdQ acylase	Ecoli rRNA inh	Xi reactivation	AID977621	AID977628
CCOC(=O)C1=C(C)NC(=S)NC1C (stereo not given)	0	0	0	0	0	0	-	-
O=C(O)c1ccc2c(c1)N(Cc1ccccc1)C(=O)c1ccccc1S2	0	0	0	0	-23.6	0	0	-
Cc1onc(-c2ccccc2Cl)c1C(=O)N1CCN(Cc2ccc3c(c2)OCO3)CC1	0	0	0	0	-20	0	0	0
CN(Cc1c(C(=O)N/N=C/c2ccc(F)cc2)nnn1-c1nonc1N)C1CCCCC1	0	0	0	0	0	0	-	-
Cc1oc2c(CN3CCCCC3)c(O)ccc2c(=O)c1-c1ccc(Br)cc1	0	0	0	0	0	0	-	-
O=C(Nc1ccc2c(c1)OCCO2)C1C(c2ccccc2)=Nc2ccccc2N1C(=O)c1cccnc1 (stereo not given)	-	-	-	-	-8.2	0	0	?
Cc1ccc(S(=O)(=O)N(C)C[C@@H]2OCCCC[C@H](C)Oc3ccc(NC(=O)Nc4ccc(C(F)(F)F)cc4)cc3C(=O)N([C@H](C)CO)C[C@H]2C)cc1	-	-	-	-	0	0	-	-
CCOc1ccc(NC(=O)CCc2nnc3ccc(N4CCC(C)CC4)nn23)cc1	0	0	0	0	-20.4	0	0	-
O=C1N[C@@H](Cc2ccccc2)COC(=O)[C@H](Cc2ccc(F)cc2)C/C=C\C[C@H]1CC(=O)N(CCO)Cc1ccccc1	0	0	0	0	-19	0	-	?
COc1cc(OC)nc(Oc2ccccc2C(=O)Oc2ccc(C)cc2)n1	0	0	0	0	-24	-	0	-
COc1cc(OC)cc(C(=O)NCCC(=O)NCCc2ccc(OC)c(OC)c2)c1	0	0	0	0	-	0	-	-
O=C(NNC(=O)c1cc2ccccc2o1)c1ccncc1	0	0	0	0	0	0	-	-
Cc1ccccc1NCc1ccc([N+](=O)[O-])s1	0	0	0	0	-34	0	-	0
CCCCNC(=O)c1onc(CSc2cc(C)cc(C)c2)c1C(=O)O	0	0	0	0	-29	0	0	-
CCCNC(=O)C1CCN(S(=O)(=O)c2c(C)noc2/C=C\c2ccc(OC)cc2)CC1	0	0	0	0	0	0	-	-
COCCn1c(SCc2nc3ccccc3s2)nc2ccccc21	0	0	0	0	-19	-	0	-
CCOC(=O)C1(CCOC)CCN(CC(C)Cc2ccc3c(c2)OCO3)CC1 (stereo not given)	0	0	0	0	0	0	-	-
